From ChEMBL document CHEMBL1759937, “Pyridinesulfonylureas and pyridinesulfonamides as selective bombesin receptor subtype-3 (BRS-3) agonists” (Bioorg Med Chem Lett, 2011) come the findings set out here.

The target of test [1] is T1, Bombesin receptor subtype-3 (Homo sapiens, UniProt P32247).
T1 sequence (P32247 whole entry): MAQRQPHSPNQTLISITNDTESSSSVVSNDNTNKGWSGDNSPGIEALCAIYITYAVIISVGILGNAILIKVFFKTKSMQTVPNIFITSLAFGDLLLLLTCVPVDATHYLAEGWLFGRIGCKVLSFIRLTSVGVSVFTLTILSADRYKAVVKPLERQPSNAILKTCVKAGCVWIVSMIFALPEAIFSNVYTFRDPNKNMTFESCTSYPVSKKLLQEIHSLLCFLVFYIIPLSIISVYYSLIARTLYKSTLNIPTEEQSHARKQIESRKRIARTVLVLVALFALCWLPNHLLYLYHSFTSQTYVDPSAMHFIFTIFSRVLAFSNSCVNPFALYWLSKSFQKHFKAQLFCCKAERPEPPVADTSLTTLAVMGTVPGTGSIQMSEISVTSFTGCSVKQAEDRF
Description: Binding affinity to human BRS3.

Test [2] addresses T2, Bombesin receptor subtype-3 (Mus musculus, UniProt O54798).
T2 sequence (O54798 whole entry): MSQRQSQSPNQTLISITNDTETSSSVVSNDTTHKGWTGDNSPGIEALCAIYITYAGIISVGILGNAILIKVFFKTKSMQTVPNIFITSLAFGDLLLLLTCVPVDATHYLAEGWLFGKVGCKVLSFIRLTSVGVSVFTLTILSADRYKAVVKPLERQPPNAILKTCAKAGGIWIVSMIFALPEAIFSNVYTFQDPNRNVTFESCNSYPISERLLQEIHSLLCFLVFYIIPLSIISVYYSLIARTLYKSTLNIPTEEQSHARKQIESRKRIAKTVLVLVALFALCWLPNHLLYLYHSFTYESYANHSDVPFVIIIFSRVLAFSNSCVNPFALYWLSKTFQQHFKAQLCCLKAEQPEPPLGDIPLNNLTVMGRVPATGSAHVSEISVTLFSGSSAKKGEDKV
Nature of the test: Agonist activity at mouse BRS3 by functional assay. Summed up:
(§1)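 HEK293AEQ cells expressing mouse BRS-3; bioluminescence read against log molar compound concentration. EC50 taken as the inflection point of the sigmoidal curve and normalized to the EC50 of an internal standard. Values under 2 µM with standard errors are means of at least three experiments; duplicate data are reported individually.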

The target in test [3] is T1, Bombesin receptor subtype-3. Description: Agonist activity at human BRS3 by functional assay.
Test [4] deals with T3, Bombesin receptor subtype-3 (Mus musculus) (UniProt O54798).
T3 sequence (whole entry): T2 sequence (O54798 whole entry)
Nature of the test: Agonist activity at mouse BRS3 by functional assay relative to control. The procedure, abridged:
as §1

Each structure is given as a SMILES string.

In turn, `CC(C)(C)NC(=O)NS(=O)(=O)c1cnccc1N[C@@H]1C[C@H]2CC[C@@H]1C2` [listing 1 of 2 here] came in with an IC50 in test [1] of 68 nM. The figures for the EC50 in test [2] and in test [3] were 21 nM and 55 nM, respectively.

For the compound `CC(C)(C)NC(=O)NS(=O)(=O)c1cnccc1N[C@H]1C[C@@H]2CC[C@H]1C2`, the IC50 in test [1] was 630 nM. Further, in test [4], the Activity stood at 93%. Moreover, the EC50 was found to be 110 nM in test [2] and 720 nM in test [3].

`CC(C)(C)NC(=O)NS(=O)(=O)c1cnccc1NC1CCCCC1` registered an IC50 in test [1] of 400 nM. Further, the Activity in test [4] came out at 90%. Also, the results for the EC50 in test [2] and in test [3] were 260 nM and 450 nM, respectively.

In test [1], `CC(C)(C)NC(=O)NS(=O)(=O)c1cnccc1N[C@@H]1C[C@H]2CC[C@]1(C)C2(C)C` gave an IC50 of 660 nM. In test [4], the Activity was 88%. Besides, the EC50 in test [2] is 90 nM; in test [3], 1700 nM.

`CC(C)(C)NC(=O)NS(=O)(=O)c1cnccc1N[C@H]1C[C@H]2CC[C@]1(C)C2(C)C` had an IC50 in test [1] of 300 nM. In addition, in test [4], the Activity was 82%. The EC50 in test [2] came out at 33 nM; in test [3], 450 nM.

Take `CC(C)(C)NC(=O)NS(=O)(=O)c1cnccc1N[C@H]1CN2CCC1CC2`: in test [1], the IC50 was more than 10000 nM. In test [4], this compound displayed an Activity of 0%. Moreover, the EC50 in test [2] and in test [3] was more than 10000 nM each time.

As to `CC(C)(C)NC(=O)NS(=O)(=O)c1cnccc1NCc1ccccc1`, the IC50 in test [1] was more than 10000 nM. For the same compound, in test [4], the Activity came to 20%. Also, the EC50 in test [2] came out at 6900 nM; in test [3] it was 7500 nM.

`CC(C)(C)NC(=O)NS(=O)(=O)c1cnccc1NC(C)(C)c1ccccc1`: in test [1], the IC50 was found to be 3000 nM. The Activity in test [4] worked out at 43%. For the same compound, the figures for the EC50 in test [2] and in test [3] were 4300 nM and 8100 nM, respectively.

Consider `CC(C)(C)NC(=O)NS(=O)(=O)c1cnccc1NN1CCCC1`, for which the IC50 in test [1] is more than 10000 nM. Also, in test [4], the Activity was determined as 5%. The EC50 in test [2] and in test [3] was more than 10000 nM each time.

The compound `CC(C)(C)NC(=O)NS(=O)(=O)c1cnccc1O[C@@H]1C[C@@H]2CC[C@H]1C2` gave an IC50 in test [1] of 880 nM. Further, the Activity in test [4] was 77%. For the same compound, the EC50 in test [2] stood at 320 nM; in test [3], 1600 nM.

In test [4], `CC(C)(C)NC(=O)NS(=O)(=O)c1cnccc1N[C@@H]1C[C@H]2CC[C@@H]1C2` [listing 2 of 2 here] gave an Activity of 100%.

In turn, `O=C(NC12CC3CC(CC(C3)C1)C2)NS(=O)(=O)c1cnccc1N[C@@H]1C[C@H]2CC[C@@H]1C2` (mixture of isomers) showed an IC50 in test [1] of 310 nM. This compound also gave an Activity in test [4] of 55%. For the same compound, the EC50 in test [2] is 39 nM; in test [3], 220 nM.

`CC(C)NC(=O)NS(=O)(=O)c1cnccc1N[C@@H]1C[C@H]2CC[C@@H]1C2` (racemic) returned a half-inhibitory concentration (IC50) in test [1] of 510 nM. In test [4], this compound gave an Activity of 88%. The EC50 worked out at 86 nM in test [2] and 440 nM in test [3].

Turning to `CC(C)NC(=O)NS(=O)(=O)c1cnccc1N[C@H]1C[C@H]2CC[C@@H]1C2` (racemic), the IC50 in test [1] amounted to 820 nM. In addition, the Activity in test [4] was 86%. The EC50 in test [2] stood at 98 nM; in test [3], 940 nM.

In test [1], `CC(C)(C)NC(=O)NS(=O)(=O)c1cnccc1N[C@@H]1C[C@H]2CC[C@@H]1C2` (racemic) [listing 1 of 2 here] gave an IC50 of 100 nM. In addition, the EC50 stood at 28 nM in test [2] and 81 nM in test [3].

`CC(C)(C)NC(=O)NS(=O)(=O)c1cnccc1N[C@H]1C[C@H]2CC[C@@H]1C2` (racemic) registered an IC50 in test [1] of 230 nM. In test [4], this compound had an Activity of 91%. Also, the values for the EC50 in test [2] and in test [3] were 49 nM and 160 nM, respectively.

In the case of `CCC(C)(C)NC(=O)NS(=O)(=O)c1cnccc1N[C@@H]1C[C@H]2CC[C@@H]1C2` (racemic), the IC50 in test [1] turned out to be 75 nM. The same compound yielded an Activity in test [4] of 108%. Moreover, the results for the EC50 in test [2] and in test [3] were 13 nM and 51 nM, respectively.

`CC(C)(C)CC(C)(C)NC(=O)NS(=O)(=O)c1cnccc1N[C@@H]1C[C@H]2CC[C@@H]1C2` (racemic): the IC50 in test [1] was found to be 530 nM. This compound registered an Activity in test [4] of 102%. Besides, the EC50 stood at 100 nM in test [2] and 350 nM in test [3].

In test [1], `CC(C)(C)NC(=O)NS(=O)(=O)c1cnccc1NC1CCc2ccccc21` (racemic) had an IC50 of 3800 nM. Also, in test [4], the Activity amounted to 63%. Besides, the EC50 was found to be 1300 nM in test [2] and 6800 nM in test [3].

`CC(C)(C)NC(=O)NS(=O)(=O)c1cnccc1O[C@@H]1C[C@H]2CC[C@@H]1C2` (racemic) returned an IC50 in test [1] of 990 nM. The compound further registered an Activity in test [4] of 92%. For the same compound, the EC50 in test [2] worked out at 320 nM; in test [3] it was 1200 nM.

With `CC(C)(C)NC(=O)NS(=O)(=O)c1ccccc1N[C@@H]1C[C@H]2CC[C@@H]1C2` (racemic), in test [1], the IC50 was determined as 6200 nM. Besides, the Activity in test [4] is 91%. Further, the EC50 stood at 340 nM in test [2] and 6400 nM in test [3].

In test [1], `CC(C)(C)CC(=O)NS(=O)(=O)c1cnccc1N[C@@H]1C[C@H]2CC[C@@H]1C2` (racemic) returned an IC50 of more than 10000 nM. The compound further yielded an Activity in test [4] of 61%. Besides, the EC50 came to 4900 nM in test [2] and 8300 nM in test [3].

Compound `CC(C)(C)OC(=O)NS(=O)(=O)c1cnccc1N[C@@H]1C[C@H]2CC[C@@H]1C2` (racemic) returned an IC50 in test [1] of more than 10000 nM. The compound further returned an Activity in test [4] of 89%. Moreover, the concentration for a half-maximal effect (EC50) in test [2] stood at 590 nM; in test [3], 8200 nM.

Take `CN(C(=O)NS(=O)(=O)c1cnccc1N[C@@H]1C[C@H]2CC[C@@H]1C2)C(C)(C)C` (racemic): the IC50 in test [1] was 650 nM. Moreover, the Activity in test [4] was determined as 96%. In addition, the results for the EC50 in test [2] and in test [3] were 180 nM and 640 nM, respectively.

On to `CC(C)(C)NC(=N)NS(=O)(=O)c1cnccc1N[C@@H]1C[C@H]2CC[C@@H]1C2` (racemic), for which the IC50 in test [1] worked out at 9700 nM. This compound returned an Activity in test [4] of 13%. For the same compound, the results for the EC50 in test [2] and in test [3] were 7000 nM and more than 10000 nM, respectively.

In test [1], `CN(C(=O)NC(C)(C)C)S(=O)(=O)c1cnccc1N[C@@H]1C[C@H]2CC[C@@H]1C2` (racemic) yielded an IC50 of 6700 nM. The same compound showed an Activity in test [4] of 49%. Besides, the figures for the EC50 in test [2] and in test [3] were 6500 nM and 8300 nM, respectively.

With `CC(C)(C)c1cccc(NS(=O)(=O)c2cnccc2N[C@@H]2C[C@H]3CC[C@@H]2C3)c1` (racemic), the IC50 in test [1] was 520 nM. The compound further came in with an Activity in test [4] of 102%. Also, the EC50 in test [2] was found to be 160 nM; in test [3] it was 2600 nM.

In test [1], `CC(C)(C)c1csc(NS(=O)(=O)c2cnccc2N[C@@H]2C[C@H]3CC[C@@H]2C3)n1` (racemic) gave an IC50 of 2500 nM. This compound had an Activity in test [4] of 81%. Further, the EC50 in test [2] was found to be 200 nM; in test [3], 2100 nM.

Consider `CC(C)(C)c1cc(NS(=O)(=O)c2cnccc2N[C@@H]2C[C@H]3CC[C@@H]2C3)[nH]n1` (racemic), for which the IC50 in test [1] was found to be 250 nM. Besides, the Activity in test [4] was found to be 113%. Also, the results for the EC50 in test [2] and in test [3] were 270 nM and 4000 nM, respectively.

In turn, `CC(C)c1n[nH]c(NS(=O)(=O)c2cnccc2N[C@@H]2C[C@H]3CC[C@@H]2C3)n1` (racemic) displayed an IC50 in test [1] of 770 nM. Further, the Activity in test [4] is 72%. In addition, the EC50 in test [2] stood at 410 nM; in test [3], 4000 nM.

For `O=S(=O)(Nc1nnc(C2CCC2)[nH]1)c1cnccc1N[C@@H]1C[C@H]2CC[C@@H]1C2` (racemic), the IC50 in test [1] is 290 nM. Also, the half-maximal effective concentration (EC50) in test [2] is 170 nM; in test [3], 1200 nM.

Consider `CC(C)(C)NC(=O)NS(=O)(=O)c1cnccc1N[C@@H]1C[C@H]2CC[C@@H]1C2` (racemic) [listing 2 of 2 here], for which, in test [4], the Activity was 101%.

Consider `O=S(=O)(Nc1nc(C2CCC2)n[nH]1)c1cnccc1N[C@@H]1C[C@H]2CC[C@@H]1C2` (racemic), for which, in test [4], the Activity turned out to be 84%.

In test [1], `O=S(=O)(Nc1nc(C2CCC2)n[nH]1)c1cnccc1NC1CC2CCC1C2` (single isomer, unassigned) [listing 1 of 2 here] registered an IC50 of 310 nM. Moreover, the EC50 is 190 nM in test [2] and 1700 nM in test [3].

For `O=S(=O)(Nc1nc(C2CCC2)n[nH]1)c1cnccc1NC1CC2CCC1C2` (single isomer, unassigned) [listing 2 of 2 here], the Activity in test [4] was 88%.

`O=S(=O)(Nc1nc(C2CCC2)n[nH]1)c1cnccc1NC1CC2CCC1C2` (single isomer, unassigned; faster eluting) [listing 1 of 2 here] registered an IC50 in test [1] of 68 nM. Besides, the figures for the EC50 in test [2] and in test [3] were 51 nM and 380 nM, respectively.

On to `O=S(=O)(Nc1nc(C2CCC2)n[nH]1)c1cnccc1NC1CC2CCC1C2` (single isomer, unassigned; faster eluting) [listing 2 of 2 here], for which, in test [4], the Activity worked out at 87%.
